Results published in ChEMBL document CHEMBL1121710, “alpha-Ethynyl and alpha-vinyl analogues of ornithine as enzyme-activated inhibitors of mammalian ornithine decarboxylase” (J Med Chem, 1981).

Experiments:
[1] = target: T1, Ornithine decarboxylase (Rattus norvegicus) (UniProt P09057); assay: The compound was tested for the inhibitory activity against L-orinithine carboxylase in rat thymus. dose 200 mg/kg, ip); assay type: functional, organism-based; design: dose 200 mg/kg; scale not given: the % may be the effect or the level left; details: at 200 mg/kg
T1 sequence (whole entry): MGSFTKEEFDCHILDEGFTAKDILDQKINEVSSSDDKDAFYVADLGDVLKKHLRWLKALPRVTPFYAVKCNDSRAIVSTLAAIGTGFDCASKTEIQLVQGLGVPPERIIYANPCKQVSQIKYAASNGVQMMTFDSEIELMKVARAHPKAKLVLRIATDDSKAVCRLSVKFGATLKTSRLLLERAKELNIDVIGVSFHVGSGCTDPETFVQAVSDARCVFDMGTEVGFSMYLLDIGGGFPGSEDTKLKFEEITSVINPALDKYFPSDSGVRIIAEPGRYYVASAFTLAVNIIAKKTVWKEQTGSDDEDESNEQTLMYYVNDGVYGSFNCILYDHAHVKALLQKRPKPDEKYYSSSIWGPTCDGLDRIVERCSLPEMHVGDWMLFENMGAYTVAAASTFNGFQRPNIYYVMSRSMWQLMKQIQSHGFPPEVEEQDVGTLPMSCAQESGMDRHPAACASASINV
Procedure, shortened: (§1)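 Male Sprague–Dawley rats (200–220 g), fed ad libitum, 12 h light/dark. Single ip dose in 0.9% saline; saline-injected controls. Killed by decapitation 5 h later at a fixed time of day. Ventral prostate, testis and thymus homogenized; ODC activity measured as CO2 release and expressed as % of control. Mean ± SEM of five animals; Student's t test.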

[2] = target: T1, Ornithine decarboxylase (Rattus norvegicus); assay: The compound was tested for the inhibitory activity against L-orinithine carboxylase in ventral prostate of the rat dose 200 mg/kg, ip); assay type: functional, organism-based; design: dose 200 mg/kg; scale not given: the % may be the effect or the level left; details: Prostate gland; at 200 mg/kg; procedure, shortened: as §1
[3] = target: T1, Ornithine decarboxylase (Rattus norvegicus); assay: Effect on the time of half-inactivation of ornithine decarboxylase at 10 uM concentration; assay type: functional
Procedure, shortened: (§2)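 Rat liver ODC from thioacetamide-treated rats (150 mg/kg, 18 h before sacrifice), purified about tenfold by acid treatment at pH 4.6. Enzyme preincubated at 37 °C in 30 mM sodium phosphate pH 7.1 with 5 mM dithiothreitol, 0.1 mM pyridoxal phosphate, inhibitor and 1 mM effector where listed. Half-inactivation time derived from pseudo-first-order loss.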

[4] = target: T1, Ornithine decarboxylase (Rattus norvegicus); assay: The compound was tested for the inhibitory activity against L-orinithine carboxylase in ventral prostate of the rat at dose 25 mg/kg, ip); assay type: functional, organism-based; design: dose 25 mg/kg; scale not given: the % may be the effect or the level left; details: Prostate gland; procedure, shortened: as §1
[5] = target: T1, Ornithine decarboxylase (Rattus norvegicus); assay: The compound was tested for the inhibitory activity against L-orinithine carboxylase in rat testis. dose 200 mg/kg, ip); assay type: functional, organism-based; design: dose 200 mg/kg; scale not given: the % may be the effect or the level left; details: at 200 mg/kg; procedure, shortened: as §1
[6] = target: T1, Ornithine decarboxylase (Rattus norvegicus); assay: Effect on the time of half-inactivation of ornithine decarboxylase in the presence of 10 uM concentration + 1 mM L-2-methylornithine; assay type: functional; procedure, shortened: as §2
[7] = target: T1, Ornithine decarboxylase (Rattus norvegicus); assay: The compound was tested for the inhibitory activity against L-orinithine carboxylase in ventral prostate of the rat at dose 50 mg/kg, ip); assay type: functional, organism-based; design: dose 50 mg/kg; scale not given: the % may be the effect or the level left; details: Prostate gland; procedure, shortened: as §1
[8] = target: T1, Ornithine decarboxylase (Rattus norvegicus); assay: Effect on the time of half-inactivation of ornithine decarboxylase in the presence of 10 uM concentration + 1 mM D-2-methylornithine; assay type: functional; procedure, shortened: as §2
[9] = target: T1, Ornithine decarboxylase (Rattus norvegicus); assay: The compound was tested for the inhibitory activity against L-orinithine carboxylase inventral prostate of the rat at dose 100 mg/kg, ip); assay type: functional, organism-based; design: dose 100 mg/kg; scale not given: the % may be the effect or the level left; details: Prostate gland; procedure, shortened: as §1
[10] = target: T1, Ornithine decarboxylase (Rattus norvegicus); assay: Effect on the time of half-inactivation of ornithine decarboxylase in the presence of 10 uM concentration + 1 mM L-ornithine; assay type: functional; procedure, shortened: as §2
[11] = target: T1, Ornithine decarboxylase (Rattus norvegicus); assay: The compound was tested for the inhibitory activity against L-orinithine carboxylase in ventral prostate of the rat at dose 12.5 mg/kg, ip); assay type: functional, organism-based; design: dose 12.5 mg/kg; scale not given: the % may be the effect or the level left; details: Prostate gland; procedure, shortened: as §1

Control [1]: 54%
Control [2]: 18%
Time of half inactivation [3]: 18 min
Control [4]: 56%
Control [5]: 80%
Time of half inactivation [6]: 270 min
Control [7]: 40%
Time of half inactivation [8]: 26 min
Control [9]: 19%
Time of half inactivation [10]: 81 min
Control [11]: 59%
Compound: C#CC(N)(CCCN)C(=O)O (stereo unspecified)
